Laboratory results: ChEMBL document CHEMBL4765271, “Design, synthesis and biological evaluation of 2,3-dihydro-5,6-dimethoxy-1H-inden-1-one and piperazinium salt hybrid derivatives as hAChE and hBuChE enzyme inhibitors” (Eur J Med Chem, 2020)
Activity calls are given as the source filed them. The rule behind the calls is not given here.

Tests used:
Acetylcholinesterase [1] = target: T1, Acetylcholinesterase (Homo sapiens, UniProt P22303); assay: Inhibition of human erythrocyte AChE using acetylthiocholine as substrate measured after 5 mins by Ellman's method
Cholinesterase [2] = target: T2, Cholinesterase (Homo sapiens, UniProt P06276); assay: Inhibition of human plasma BuChE using butyrylthiocholine as substrate measured after 5 mins by Ellman's method
Homo sapiens = species: Homo sapiens; assay: Selectivity ratio of IC50 for human erythrocyte AChE to IC50 for human plasma BuChE
In short: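 Ellman assay used cholinesterases from human blood. Inhibitor at five concentrations was pre-incubated 5 min at 37 °C in phosphate buffer pH 8 with DTNB (3.5 mM stock) and acetylthiocholine iodide substrate (7 mM stock). The reaction was started with enzyme and read as absorbance increase at 412 nm. Each run was done twice. The ratio is derived from the AChE and BuChE IC50 values.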

Acetylcholinesterase [3] = target: T1, Acetylcholinesterase; assay: Inhibition of human erythrocyte AChE at 100 uM using acetylthiocholine as substrate measured after 5 mins by Ellman's method relative to control
In short: (§1)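 Ellman spectrophotometric assay using cholinesterases from human blood. The 1 ml medium held pH 8 phosphate buffer, DTNB (3.5 mM stock), thiocholine substrate (7 mM stock) and inhibitor. It was preincubated 5 min at 37 °C, then started by adding enzyme. Absorbance increase was read at 412 nm over 5 min intervals against control cuvettes. Each experiment was run twice.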

Cholinesterase [4] = target: T2, Cholinesterase; assay: Inhibition of human plasma BuChE at 100 uM using butyrylthiocholine as substrate measured after 5 mins by Ellman's method relative to control; in short: as §1
Cholinesterase [5] = target: T2, Cholinesterase; assay: Non competitive inhibition of human plasma BuChE using varying levels of butyrylthiocholine iodide as substrate by Lineweaver-Burk plot analysis
Acetylcholinesterase [6] = target: T1, Acetylcholinesterase; assay: Mixed type inhibition of human erythrocyte AChE using varying levels of acetylthiocholine iodide as substrate by Lineweaver-Burk plot analysis
MCF7 = assay: Cytotoxicity against human MCF7 cells after 48 hrs by MTT assay; assay type: ADME, cell-based; conditions: MCF7, 48 h
SH-SY5Y = assay: Cytotoxicity against human SH-SY5Y cells measured after 48 hrs by MTT assay; assay type: ADME, cell-based
HFF = assay: Cytotoxicity against HFF cells assessed as reduction in cell viability incubated for 48 hrs by MTT assay; assay type: ADME, cell-based; conditions: Homo sapiens
PC-12 [7] = assay: Protection against amyloid beta (1 to 42)-induced toxicity in rat PC-12 cells assessed as increase in cell viability measured after 24 hrs by transmission electron microscopy; assay type: functional, cell-based
In short: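 PC12 cells incubated with 5 μM Aβ(1-42), with or without compound at 1 or 10 μM, at 37 °C for 24 h. Cell morphology and viability were compared by transmission electron microscopy.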

PC-12 [8] = assay: Antioxidant activity in amyloid beta (1 to 42)-induced oxidative stress in rat PC-12 cells assessed as reduction in ROS formation by measuring apoptotic index at 1 uM measured after 24 hrs by DAPI staining based TUNEL assay (reference value: 60 +/- 10); assay type: functional
PC-12 [9] = assay: Antioxidant activity in amyloid beta (1 to 42)-induced oxidative stress in rat PC-12 cells assessed as reduction in ROS formation by measuring apoptotic index at 10 uM measured after 24 hrs by DAPI staining based TUNEL assay (reference value: 60 +/- 10); assay type: functional
PC-12 [10] = assay: Antioxidant activity in amyloid beta (1 to 42)-induced oxidative stress in rat PC-12 cells assessed as reduction in ROS formation by measuring DCF fluorescence intensity at 1 uM measured after 24 hrs by DCFH-DA staining based fluorescence spectrophotometric assay (reference value: 51 +/- 11); assay type: functional
PC-12 [11] = assay: Antioxidant activity in amyloid beta (1 to 42)-induced oxidative stress in rat PC-12 cells assessed as reduction in ROS formation by measuring DCF fluorescence intensity at 10 uM measured after 24 hrs by DCFH-DA staining based fluorescence spectrophotometric assay (reference value: 51 +/- 11); assay type: functional
PC-12 [12] = assay: Antioxidant activity in amyloid beta (1 to 42)-induced oxidative stress in rat PC-12 cells assessed as reduction in ROS formation measured after 24 hrs by DCFH-DA staining based fluorescence spectrophotometric assay; assay type: functional, cell-based
In short: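 Intracellular ROS: PC12 cells given 5 μM Aβ(1-42) with or without compound (1 or 10 μM), then loaded with 10 μM DCFH-DA for 5 min at room temperature. DCF fluorescence read at ex 485/em 530 nm, with DAPI counterstain (ex 358/em 461) for microscopy.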

PC-12 [13] = assay: Antioxidant activity in amyloid beta (1 to 42)-induced oxidative stress in rat PC-12 cells assessed as reduction in ROS formation measured after 24 hrs by DAPI staining based TUNEL assay; assay type: functional, cell-based
In short: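 Aβ(1-42) (5 μM) treated PC12 cells, with compound at 1 or 10 μM, fixed in 4% paraformaldehyde (1 h), blocked with […], then permeabilized with 0.1% Triton X-100/0.1% sodium citrate on ice. TUNEL reaction 60 min at 37 °C, DAPI nuclear counterstain, imaged by fluorescence/confocal microscopy.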

PC-12 [14] = assay: Cytoprotective activity against amyloid beta (1 to 42)-induced toxicity in rat PC-12 cells assessed as decrease in MDA level measured after 8 hrs by TBARS assay; assay type: functional, cell-based
In short: (§2)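 Cells seeded in six-well plates, exposed to 5 μM Aβ(1-42) with or without compound (1 or 10 μM) for 8 h. They were collected and sonicated on ice, then lysed with SDS. TBA reagent added and heated at 95 °C for 45-60 min. MDA read by TBARS absorbance at 535 nm.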

PC-12 [15] = assay: Cytoprotective activity against amyloid beta (1 to 42)-induced toxicity in rat PC-12 cells assessed as decrease in MDA level at 1 to 10 uM measured after 8 hrs by TBARS assay relative to control; assay type: functional; parameters: scale not given: the % may be the effect or the level left; conditions: dose 1-10 µM; in short: as §2
PC-12 [16] = assay: Cytoprotective activity against amyloid beta (1 to 42)-induced toxicity in rat PC-12 cells assessed as decrease in LDH level by spectrophotometric assay; assay type: functional, cell-based
In short: (§3)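 PC12 cells exposed to 5 μM Aβ(1-42) in serum-free DMEM 24 h at 37 °C, then compound (1 or 10 μM) added for 24 h. LDH in culture medium measured as rate of NADH oxidation (pyruvate→lactate), read as absorbance decrease at 340 nm. Expressed as leakage into medium relative to total LDH.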

PC-12 [17] = assay: Cytoprotective activity against amyloid beta (1 to 42)-induced toxicity in rat PC-12 cells assessed as decrease in LDH level at 1 uM by spectrophotometric assay relative to control; assay type: functional; parameters: scale not given: the % may be the effect or the level left; in short: as §3
PC-12 [18] = assay: Cytoprotective activity against amyloid beta (1 to 42)-induced toxicity in rat PC-12 cells assessed as decrease in LDH level at 10 uM by spectrophotometric assay relative to control; assay type: functional; parameters: scale not given: the % may be the effect or the level left; in short: as §3
PC-12 [19] = assay: Antioxidant activity in amyloid beta (1 to 42)-induced oxidative stress in rat PC-12 cells assessed as increase in TAC level at 1 to 10 uM in presence of ABTS by spectrophotometric assay; assay type: functional, cell-based; conditions: dose 1-10 µM
In short: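 Total antioxidant capacity measured with the ABTS/myoglobin method: 10 mM PBS pH 7.2, myoglobin, ABTS (300 μM final) and diluted sample or Trolox held 3 min at 25 °C. The reaction was started and absorbance read at 450 nm for 5 min at 25 °C. Cells were treated with 5 μM Aβ(1-42) with or without compound.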

PC-12 [20] = assay: Antiinflammatory activity in amyloid beta (1 to 42)-induced cytokine production in rat PC-12 cells assessed as decrease in IL-1beta mRNA level by SYBR green dye based RT-PCR analysis; assay type: functional, cell-based
In short: (§4)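 PC12 cells (7-day cultures, DMEM with 7% FBS, 7% horse serum) exposed to 5 μM Aβ(1-42) in serum-free DMEM for 24 h at 37 °C, 5% CO2, then compound at 1 or 10 μM for 24 h. Total RNA isolated, reverse transcribed, and IL-1β and TNF-α mRNA quantified by SYBR Green real-time PCR; 2^-ΔΔCT method relative to β-actin.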

PC-12 [21] = assay: Antiinflammatory activity in amyloid beta (1 to 42)-induced cytokine production in rat PC-12 cells assessed as decrease in TNFalpha mRNA level by SYBR green dye based RT-PCR analysis; assay type: functional, cell-based; in short: as §4
Acetylcholinesterase [22] = target: T1, Acetylcholinesterase; assay: Non competitive inhibition of human erythrocyte AChE using varying levels of acetylthiocholine iodide as substrate by Lineweaver-Burk plot analysis
Acetylcholinesterase [23] = target: T1, Acetylcholinesterase

T1 sequence (P22303 whole entry): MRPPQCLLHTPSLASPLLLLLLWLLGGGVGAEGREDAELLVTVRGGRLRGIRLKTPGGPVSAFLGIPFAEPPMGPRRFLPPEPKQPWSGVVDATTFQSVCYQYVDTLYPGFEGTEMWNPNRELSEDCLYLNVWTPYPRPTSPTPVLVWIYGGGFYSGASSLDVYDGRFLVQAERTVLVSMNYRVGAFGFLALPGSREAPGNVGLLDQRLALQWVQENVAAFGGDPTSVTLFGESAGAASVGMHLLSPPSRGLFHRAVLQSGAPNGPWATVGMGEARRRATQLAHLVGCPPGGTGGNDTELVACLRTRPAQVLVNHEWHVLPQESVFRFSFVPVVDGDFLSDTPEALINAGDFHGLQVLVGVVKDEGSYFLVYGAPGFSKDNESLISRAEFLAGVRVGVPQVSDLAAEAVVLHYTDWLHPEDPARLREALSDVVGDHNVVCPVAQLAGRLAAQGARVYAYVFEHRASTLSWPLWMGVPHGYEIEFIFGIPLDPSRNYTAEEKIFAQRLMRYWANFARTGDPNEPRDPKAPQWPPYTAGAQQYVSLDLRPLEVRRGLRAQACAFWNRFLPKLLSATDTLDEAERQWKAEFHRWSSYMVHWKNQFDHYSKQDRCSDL
T2 sequence (P06276 whole entry): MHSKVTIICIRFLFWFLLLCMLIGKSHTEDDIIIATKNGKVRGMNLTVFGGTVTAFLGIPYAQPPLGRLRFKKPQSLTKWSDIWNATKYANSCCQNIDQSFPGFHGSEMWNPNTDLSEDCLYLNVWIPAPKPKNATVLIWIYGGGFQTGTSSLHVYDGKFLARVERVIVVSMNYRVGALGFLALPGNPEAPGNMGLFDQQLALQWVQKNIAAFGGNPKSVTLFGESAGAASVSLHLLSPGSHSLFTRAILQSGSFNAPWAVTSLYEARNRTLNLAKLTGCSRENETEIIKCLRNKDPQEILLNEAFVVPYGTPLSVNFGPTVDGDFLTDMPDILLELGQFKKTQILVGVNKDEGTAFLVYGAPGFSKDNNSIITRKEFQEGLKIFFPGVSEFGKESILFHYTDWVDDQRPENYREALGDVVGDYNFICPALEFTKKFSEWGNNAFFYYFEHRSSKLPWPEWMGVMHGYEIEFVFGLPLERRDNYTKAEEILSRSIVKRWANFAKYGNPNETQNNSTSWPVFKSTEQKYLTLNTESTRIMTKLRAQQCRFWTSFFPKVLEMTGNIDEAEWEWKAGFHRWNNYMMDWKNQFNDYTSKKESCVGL

CCCCCC[N+]1(C)CCN(c2ccc(/C=C3\Cc4cc(OC)c(OC)cc4C3=O)cc2)CC1
IC50 (Acetylcholinesterase [1]): 4250 nM
IC50 (Cholinesterase [2]): 3600 nM
Ratio IC50 (Homo sapiens): 1.18

COc1cc2c(cc1OC)C(=O)/C(=C/c1ccc(N3CC[N+](C)(Cc4ccccn4)CC3)cc1)C2
IC50 (Acetylcholinesterase [1]): 380 nM
IC50 (Cholinesterase [2]): 3240 nM
Ratio IC50 (Homo sapiens): 0.12

COc1cc2c(cc1OC)C(=O)/C(=C/c1ccc(OCCCCBr)cc1)C2
inhibition (Acetylcholinesterase [3]): 27.8%
inhibition (Cholinesterase [4]): 0%

COc1cc2c(cc1OC)C(=O)/C(=C/c1ccc(N3CC[N+](C)(Cc4cccc(Cl)c4)CC3)cc1)C2.[Br-]
IC50 (Acetylcholinesterase [1]): 320 nM
IC50 (Cholinesterase [2]): 430 nM
Ratio IC50 (Homo sapiens): 0.74
Ki (Cholinesterase [5]): 500 nM
Ki (Acetylcholinesterase [6]): 1000 nM
Kinact (Acetylcholinesterase [6]): 0.5 µM
IC50 (MCF7): 1520 nM
IC50 (SH-SY5Y): 1230 nM
IC50 (HFF): 1980 nM
Activity (PC-12 [7]): Dose-dependent effect
Activity_index (PC-12 [8]): 50
Activity_index (PC-12 [9]): 35
Flu intensity (PC-12 [10]): 51
Flu intensity (PC-12 [11]): 38
Activity (PC-12 [12]): Dose-dependent effect
Activity (PC-12 [13]): Dose-dependent effect
Activity (PC-12 [14]): Dose-dependent effect
Activity (PC-12 [15]): 40.4%
Activity (PC-12 [16]): Dose-dependent effect
Activity (PC-12 [17]): 16.6%
Activity (PC-12 [18]): 27.5%
Activity (PC-12 [19]): Active
Activity (PC-12 [20]): Dose-dependent effect
Activity (PC-12 [21]): Dose-dependent effect

COc1cc2c(cc1OC)C(=O)/C(=C/c1ccc(N3CC[N+](C)(Cc4ccccc4Br)CC3)cc1)C2
IC50 (Acetylcholinesterase [1]): 540 nM
IC50 (Cholinesterase [2]): 1400 nM
Ratio IC50 (Homo sapiens): 0.38

COc1cc2c(cc1OC)C(=O)/C(=C/c1ccc(N3CC[N+](C)(Cc4cccc(Br)c4)CC3)cc1)C2
IC50 (Acetylcholinesterase [1]): 1990 nM
IC50 (Cholinesterase [2]): 650 nM
Ratio IC50 (Homo sapiens): 3.06

COc1cc2c(cc1OC)C(=O)/C(=C/c1ccc(OCCBr)cc1)C2
inhibition (Acetylcholinesterase [3]): 6.16%
inhibition (Cholinesterase [4]): 5.16%

COc1cc2c(cc1OC)C(=O)/C(=C/c1ccc(N3CC[N+](C)(Cc4ccccc4Cl)CC3)cc1)C2
IC50 (Acetylcholinesterase [1]): 480 nM
IC50 (Cholinesterase [2]): 2160 nM
Ratio IC50 (Homo sapiens): 0.22

COc1cc2c(cc1OC)C(=O)/C(=C/c1ccc(N3CC[N+](C)(Cc4ccc(Br)cc4)CC3)cc1)C2
IC50 (Acetylcholinesterase [1]): 2550 nM
IC50 (Cholinesterase [2]): 4600 nM
Ratio IC50 (Homo sapiens): 0.55

CCC[N+]1(C)CCN(c2ccc(/C=C3\Cc4cc(OC)c(OC)cc4C3=O)cc2)CC1
IC50 (Acetylcholinesterase [1]): 2150 nM
IC50 (Cholinesterase [2]): 20200 nM
Ratio IC50 (Homo sapiens): 0.11

COc1cc2c(cc1OC)C(=O)/C(=C/c1ccc(N3CC[N+](C)(CCO)CC3)cc1)C2
IC50 (Acetylcholinesterase [1]): 1100 nM
IC50 (Cholinesterase [2]): 6480 nM
Ratio IC50 (Homo sapiens): 0.17

COc1cc2c(cc1OC)C(=O)/C(=C/c1ccc(N3CC[N+](C)(Cc4ccccc4)CC3)cc1)C2
IC50 (Acetylcholinesterase [1]): 370 nM
IC50 (Cholinesterase [2]): 430 nM
Ratio IC50 (Homo sapiens): 0.86
Ki (Acetylcholinesterase [22]): 500 nM
Ki (Cholinesterase [5]): 400 nM
IC50 (MCF7): 1200 nM
IC50 (SH-SY5Y): 1280 nM
IC50 (HFF): 2400 nM
Kinact (Acetylcholinesterase [23]): 0.5 µM

CCCCC[N+]1(C)CCN(c2ccc(/C=C3\Cc4cc(OC)c(OC)cc4C3=O)cc2)CC1
IC50 (Acetylcholinesterase [1]): 540 nM
IC50 (Cholinesterase [2]): 3240 nM
Ratio IC50 (Homo sapiens): 0.17

C=CC[N+]1(C)CCN(c2ccc(/C=C3\Cc4cc(OC)c(OC)cc4C3=O)cc2)CC1
IC50 (Acetylcholinesterase [1]): 430 nM
IC50 (Cholinesterase [2]): 25200 nM
Ratio IC50 (Homo sapiens): 0.02

CCCC[N+]1(C)CCN(c2ccc(/C=C3\Cc4cc(OC)c(OC)cc4C3=O)cc2)CC1
IC50 (Acetylcholinesterase [1]): 540 nM
IC50 (Cholinesterase [2]): 21600 nM
Ratio IC50 (Homo sapiens): 0.02

COc1cc2c(cc1OC)C(=O)/C(=C/c1ccc(N3CCN(C)CC3)cc1)C2
IC50 (Acetylcholinesterase [1]): 320 nM
inhibition (Cholinesterase [4]): 23.9%
